SF1 activator – activates the human nuclear receptor SF-1. Q13285. CHO-K1 Gal4-SF-1 LBD luciferase reporter; % increase over DMSO SF-1-specific signal. activation, % at 10 µM. 65,000 compounds, 1.9% hits;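 active = activation above the mean activation of all tested compounds plus 3 SD, cut at about 50% in these data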
Target sequence (Q13285 whole entry, looked up, the tested form may be a part): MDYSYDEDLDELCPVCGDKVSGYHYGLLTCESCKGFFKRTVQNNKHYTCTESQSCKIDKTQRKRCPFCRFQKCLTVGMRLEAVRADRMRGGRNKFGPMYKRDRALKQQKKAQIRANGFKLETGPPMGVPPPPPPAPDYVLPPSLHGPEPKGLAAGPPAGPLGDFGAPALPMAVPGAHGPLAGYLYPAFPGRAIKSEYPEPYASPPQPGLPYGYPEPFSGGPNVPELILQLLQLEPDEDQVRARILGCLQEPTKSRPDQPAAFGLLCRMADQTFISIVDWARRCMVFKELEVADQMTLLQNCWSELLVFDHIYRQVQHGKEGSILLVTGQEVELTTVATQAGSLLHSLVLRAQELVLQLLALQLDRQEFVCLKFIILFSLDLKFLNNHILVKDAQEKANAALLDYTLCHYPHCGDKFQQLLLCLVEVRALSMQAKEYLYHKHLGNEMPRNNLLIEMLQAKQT
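Material: Transient Gal4-SF-1 LBD reporter, CHO-K1 | Input: 4,000 cells/well | Dosing: One dose, 10 µM compound, 1% DMSO | Incubation: 20 h compound treatment, 37 °C | Detection: SteadyLite luciferase luminescence | Evaluation: Percent activation relative to DMSO median and mock-transfected background | Benchmarks: DMSO-treated SF-1-transfected cells as negative, DMSO-treated mock-transfected cells lacking SF-1 as background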
RORA act – activators of human nuclear receptor RORA | CHO-K1 Gal4-RORA LBD luciferase reporter, luminescence; percent increase over mock-subtracted basal signal | AID 560 | activation, % at 10 µM | 65,000 compounds, 1.5% hits | P35398;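 active = activation above the mean of all tested compounds plus 3 SD, cut at about 49% in these data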
D1 mod – allosterically modulates the human D1 dopamine receptor; P21728; HEK293 D1, CRE-luciferase, dopamine EC30 potentiation; actives deviate in either direction; B-score at 10 µM; 58,000 compounds, 5.9% hits; AID 641;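 active = luminescence count or its row- and column-corrected plate score outside the 99.7% band of the plate's sample wells, on either side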
M1 antagonist – M1 muscarinic receptor (rat) antagonism; P08482; CHO-M1 cells, Fluo-4 calcium, ACh EC80 antagonist mode; active compounds read low; B-score at 10 µM; 64,000 compounds, 3.4% hits; AID 628;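 active = calcium fluorescence response, raw or row-and-column corrected B-score, differing from the plate sample mean either way at a set confidence level, mostly lower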
HePTP inh – blocks human HePTP tyrosine phosphatase. P35236. recombinant HePTP phosphatase activity, OD absorbance. inhibition, % at 20 µM. 110,000 compounds, 0.64% hits; in the data active = inhibition above about 50%
M1 agonist – M1 muscarinic receptor agonism; CHO-M1 cells, Fluo-4 calcium fluorescence, agonist mode; active compounds read high; B-score at 10 µM; 64,000 compounds, 3% hits; AID 626;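 active = fluorescence rise, raw or as B-score row- and column-corrected plate score, outside the 99.7% band of its plate's samples, either direction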
D1 mod confirm – confirmation of human D1 dopamine receptor allosteric modulators | shares compounds with D1 mod | HEK293 D1 CRE-luciferase, dopamine EC30 potentiation; active compounds read high | luminescence at 10 µM | 2,200 compounds, 88% hits | AID 642;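 active = luminescence in either of two replicates above the same-plate mean plus 3 SD of the low-dose dopamine control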
D1 ag no DA – secondary test of D1 modulators: activity without dopamine | shares compounds with D1 mod | HEK293 D1 CRE-luciferase, luminescence, no dopamine; active compounds read high | luminescence at 10 µM | 1,900 compounds, 0.8% hits; in the data active = luminescence above about 3900
Isoprot counter – alters isoproterenol CRE-luciferase response in HEK293 cells | AID 647 | calls only at 10 µM | shares compounds with D1 mod | HEK293 D1 CRE-luciferase, isoproterenol EC30 counter-screen | 2,200 compounds, 63% hits;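 active = luminescence in either replicate above plate mean of wells with a partly effective reference agonist dose plus 3 SD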;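 note: isoproterenol raises cAMP through native beta-adrenoceptor Gs so signal bypasses D1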
Numbers stand for hits; 0 = inactive; - = no result shown; + = active, no number. Hits are enriched below; roughly 8.2% of the tested compounds scored in any of these assays.

SMILES	SF1 activator	RORA act	D1 mod	M1 antagonist	HePTP inh	M1 agonist	D1 mod confirm	D1 ag no DA	Isoprot counter
Cc1cc(NC(=O)COc2nnc(-c3ccccc3)c3ccccc23)no1	0	0	5.49	0	0	0	6684	0	0
CCCCCn1c(SC(C)C(C)=O)nc2c1c(=O)[nH]c(=O)n2C (stereo not drawn)	0	0	8	0	0	0	20968	0	+
COc1ccc(OC)c2sc(NC(=O)C3CC3)nc12	0	0	3.9	0	0	0	10100	-	0
Cc1ccc(-c2noc(CCCC(=O)N3CCOCC3)n2)cc1	0	0	0	0	0	0	-	-	-
Cc1ccccc1OCC(O)Cn1c(NCCN(C)C)nc2c1c(=O)n(C)c(=O)n2C (stereo not drawn)	0	0	8.24	0	0	0	0	0	0
CSc1nnc2c(n1)OC1(CCCCC1)Nc1ccccc1-2	-	-	-	-	0	-	-	-	-
CCc1nc(SCC(=O)NCc2ccco2)c2c(=O)n(C)c(=O)n(C)c2n1	0	0	0	0	0	0	-	-	-
Nc1c(Cl)cc(-c2nc3ccccc3o2)cc1Cl	-	-	-	-	0	-	-	-	-
COc1cccc(Nc2ncccc2C(=O)NCc2ccccc2)c1	0	0	11	0	0	3.8	21276	0	+
Cc1cc2c(c(=O)n1Cc1ccccn1)C(c1ccc3c(c1)OCO3)C(C#N)=C(N)O2 (stereo not drawn)	0	0	0	0	0	0	-	-	-
COc1ccc(C2c3sc(=O)[nH]c3SC3C4CCC(C4)C23)cc1 (stereo not drawn)	0	0	16	0	0	0	27840	0	+
c1ccc(Nc2nc(N3CCOCC3)nc(N3CCOCC3)n2)cc1	0	0	0	0	0	0	-	-	-
C=CCOc1nc(N2CCCC2)nc(N2CCCC2)n1	0	0	24	0	0	0	26540	0	+
CCc1ccc2[nH]c(=O)c(CN(Cc3nnnn3C3CCCC3)C3CCCCC3)cc2c1	0	0	2.53	0	0	0	8428	0	0
Cc1ccccc1OCCn1nc(C(=O)O)c2ccccc2c1=O	0	0	3.94	0	0	0	7632	0	+
COC(=O)COc1ccc(Oc2cc(C)nc(SC)n2)nn1	0	0	0	0	0	0	-	-	-
COC(=O)c1ccc(Oc2cc(C)nc(SC)n2)cc1	71	58	5.3	0	0	0	15492	0	+
c1ccc(-n2c(SCc3ccncc3)nnc2-c2ccco2)cc1	0	0	10.4	0	0	0	14488	-	+
COc1ccc(-c2ccc(=O)n(Cc3cc(=O)n4ccccc4n3)n2)cc1	0	0	26	0	0	0	20696	0	+
Cc1nc(CSc2nnc3scc(-c4ccccc4)n23)cs1	0	0	10	0	0	0	21372	0	+
Nc1ccc(-c2nc3ccc(-c4ccc5nc(-c6ccc(N)cc6)[nH]c5c4)cc3[nH]2)cc1	-	-	-	-	0	-	-	-	-
CCOC(=O)N1CCN(C(=O)c2ccc3c(=O)n(Cc4ccc(OC)cc4)c(=S)[nH]c3c2)CC1	0	0	0	0	0	0	-	-	-
O=C(c1cccc2ccccc12)N1CCN(CC2CC=CCC2)CC1 (stereo not drawn)	0	0	4.6	0	0	0	0	0	0
CC(C)Sc1nc2c(cnn2-c2ccccc2)c(=O)[nH]1	0	0	15	0	0	0	15608	0	+
COc1ccc2cc3cc(C(=O)NCCCN4CCOCC4)oc3nc2c1	0	0	0	0	0	0	-	-	-
NC(=O)c1c(NC(=O)c2ccco2)sc2c1CCCC2	-	-	-	-	0	-	-	-	-
CCn1cc(C(=O)OCC(=O)Nc2c(C)n(C)n(-c3ccccc3)c2=O)c(=O)c2ccc(C)nc21	0	0	0	0	0	0	-	-	-
CCOc1ccc(-c2nnc(-c3cccnc3)o2)cc1OCC	0	0	8.09	0	0	0	20776	0	+
N#Cc1c(N)nc(SCc2ccncc2)c(C#N)c1-c1cccs1	0	0	6.49	0	0	0	8108	0	+
Oc1ccccc1Nc1ncnc2c1oc1ccccc12	0	0	0	0	0	0	-	-	-

Bioassay records from PubChem.
